# Measurements published in the RNAGym collection of RNA variant scans (doi:10.1126/science.aae0568).
# Fewer inactive variants are shown than the library holds.
# B1: tRNA (parent)
# chain: GUUCCGUUGGCGUAAUGGUAACGCGUCUCCCUCCUAAGGAGAAGACUGCGGGUUCGAGUCCCGUACGGAACG
# Variants of: B1
# Assay: yeast fitness relative to wild type (ratio to wild type); higher = fitter; tRNA-Arg(CCU), competitive growth, 37 C, YPD
# Outline: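 Genotype frequency changes were the basis for Darwinian fitness relative to wild type. The frequencies came from 100-nucleotide paired-end sequencing of gene amplicons from the start population and each end population of pooled yeast strains with tRNA-Arg(CCU) gene variants at the native locus. Competition ran in YPD at 37°C for 24 hours in six replicates, genotypes needed ≥ 100 starting reads, and estimates < 0.5 were set to 0.5.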
row,Variant,yeast fitness
1,GUUCCGUUGGCGUAAUGGUAACGGGUCCCCCUCCUAAGGAGAAGACUGCGGGUUCGAGUCCCGUACGGAACG [C24G U28C],0.508
2,GUUCCGUUGGCGUAAUGGUACAGCGUCUCCCUCCUAAGGAGAAGACUGCGGGUUCGAGUUCCGUACGGAACG [A21C C22A C60U],≤ 0.5
3,GUUCCGUUGGCGUCAUGAUAAGGCGUCUCCCUCCUAAGGAGAAGACUGAGGGUUCGAGCCCCGUACGGGACG [A14C G18A C22G C49A U59C A69G],≤ 0.5
4,GUUCCGUUGGCGUAAUGGUAGAGCGUCUCCCUCCUAAGGAGAAGACUGAGGGUUCCAGUCCCGUACGGAACG [A21G C22A C49A G56C],≤ 0.5
5,GUUCCGUUGGCGUAAUGGUAACGCGUCUCCCUCGUAAGGUGACGAAUGCGGGUUCGAGUCCCCUACGGAACG [C34G A40U A43C C46A G63C],≤ 0.5
6,GUUCCGUUGGCGUAAUGGUGACGCGUCUCCCUCCUAAGGAGAAGACUGCGGGUUCGAGUCCUGUACGGAACG [A20G C62U],1.05
7,GUUCCGUUGGCGUAAUGGUAACGGGUCUCCCUCCUCAGGAGAAGACUGCGGGUGCGAGUCCCGUACGGAACG [C24G A36C U54G],≤ 0.5
8,GUUCCGUUGGCGUAAUGGUAACGCGUCUGCAUCCUAAGGAGACGACUGCGGGUUCGAGUCCCGUACAGAACG [C29G C31A A43C G67A],≤ 0.5
9,GUUCCGUUGGCGUAAUGGUAACGCAUCUCCCUCCUAAGGAGAAGACUGCGGGUUCGAGUUCCGUACGGAACG [G25A C60U],0.808
10,GUUCCGUUGGGGUAAUGGUAACGCGUCUUCCUCCUAAGGAGAAGACUGCGGAUUCGAGUCCCGUACGGAACG [C11G C29U G52A],≤ 0.5
11,GUUCCGUUGGCGUAAUGGUAACGCGUCUCCCUCCUAAGGAGAAGACUCCGGCUUCGAGUCCCGUACGGAACG [G48C G52C],0.552
12,GUUCCGUUGGCGUAAUGGUAACGCGUCUCCCUCCUAAGAAGAAGACUGCGGGUUCGAGUUCCGUACGGAACG [G39A C60U],0.81
13,GUUCCGUUGGCGUACUGGUAACGCGUCUCCCUCCUAAGGAGAAGACUGCGGGUUCGAGUACCGUACGGAUCG [A15C C60A A70U],0.555
14,GUUCCGUUGGCGUAAUGGUAACGGGUCUCCCUCCUAAGGAGAAGACUGCGGGGUCGGGUCCCGUACGGAACG [C24G U53G A57G],0.545
15,GUUAGGUUGGCGUAAUGGUAACGCGUCUCACUCCUAAGGAGAAGACUGCGGGUUCGAGUCCCGUACGGAACG [C4A C5G C30A],≤ 0.5
16,GUUCCGUUGGCGUAAUGGUAACGCGUCUCCCUCCUAAGGAGAAGACUGCGGGUUCGAGUCCCCCACGGAACG [G63C U64C],0.969
17,GUUCCAUUGGCGUACUGGUAACGCGUAUCCCUCCUAAGGAGAAGACUGCGGGUUCGAGUCGCGUACGGAUCG [G6A A15C C27A C61G A70U],0.579
18,GUUUCGUUGGCGUAAUGGUAACGCGUCUCCCUCCUAAGGAGAAGACUGAGGGUUCGCGUCCCGUACGGUACG [C4U C49A A57C A69U],≤ 0.5
19,GUUCCGUUGGCGUCAUGGUCACGCGUCUCCCUCCUAAGGAGAAGACUGCGGGUUCGAGUCCCGUACGGAACG [A14C A20C],0.533

row,Variant,yeast fitness
1,GUUCCGUUGCCGUAAAGGUAACGCGUCUCCCUCCUAAGGAGAAGACUGCGGGUUCGAGUCCCGUGCGGAACG [G10C U16A A65G],≤ 0.5
2,GUUCCGUUGGCGUAAUGGUAACGCGUCUCGGUCCUAACGAGAAGAGUGCGGGUUCGAGUCCCGUACGGCACG [C30G C31G G38C C46G A69C],0.572
3,GUUCCGUUGGCGCAAUGGUAACGCGUCUCCCUCCUAAGGAGAAGACUGCGGGUACGAGUUCCGUACGGAACG [U13C U54A C60U],≤ 0.5
4,GUUCCGUUGCCGUAAUGGUAACGAGUCUCCCUGCUAAGGGGGAGACUGCGGGUUCGAGUCCCGUACGGAACG [G10C C24A C33G A40G A42G],≤ 0.5
5,GUUCCGAUGGCGUAAUGGUCGCACGUCUCCCUCCUAAGGAGAAGACUGCGGGUUCGAGUCCCGUACGGAUCG [U7A A20C A21G G23A A70U],≤ 0.5
6,GUUCCGUUGGCGUAAUGGUAACGCGUCUCCCCCCUAAGGAGAAGACUGCGGGUUCGAGUCCCCUACGGAACG [U32C G63C],0.759
7,GUUACGUUGGCGUAAUGGUAACGCGUCUCCCUCCUGAGGAGAAGACUGCGGGUUCGACUCCCGUACGGAACG [C4A A36G G58C],0.565
8,GUUCCGUUGGCGUAAUGGUAACGCGUCUCCCUCCUAAGGAGCAGACUGCGGGUUCGAGUCCCGUAUGGAACG [A42C C66U],0.816
9,GUUCCGUUGGCGUAGUAGUAACGCGUCUCCCUCCUAAGGCGAAGACUGCGGGUUCGAGUCCCGUACGGAACG [A15G G17A A40C],≤ 0.5
10,GUUCCGUUGGCGUUAUGGUAACGCGUUUCCCUCCUAAGGAGAAGACUGCGGGUUCGAGUCCCGUAGGGAACG [A14U C27U C66G],≤ 0.5
11,GUCCCGUUGGCGUAAUGGUAACGCGUCUCCCUCCUAAGGAGAAGACUGCGGAUUCGAGUCCCGUACGGAACG [U3C G52A],0.743
12,GUUCCGUUGGCGCAAUGGUAACGCGUCUCCCUCCUAAGGACAAGACUGCGGGUUCGAGUCCCGUACGGACCG [U13C G41C A70C],0.566
13,GUUCCGUUGGCGUAAUGGUAACGCGUCAGCCUUGUAAGGAGUAGACUGCGGGUUCGAGUCCCGUACGGAACG [U28A C29G C33U C34G A42U],0.536
14,GUUCCGUAGGCGUAAUGGUAACGCGUCUCCUUCCUAAGGAGAAGACUGCGGGUUCGAGUACGGUACGGACCG [U8A C31U C60A C62G A70C],≤ 0.5
15,GUUCCGUUGGCGUAAUGGUAACCAGUCUCCCUCCUAAAGAGAAGACUGCGGGUUCGAGUCCAGUACGGGACG [G23C C24A G38A C62A A69G],≤ 0.5
16,GUUCCGUUGGCGUUAUGGUAGCGCGUCUCCCUCCUAAGGAGAAGACUGCGGGUUCGAGUCCCGUACGGAACG [A14U A21G],0.584
17,GCUCCGUUGGCGUAAUGGUAACGCGUCUCCCUCCUAAAGAGAAGACUGCGGGUUCGAGUCCCGUACGGAACG [U2C G38A],0.901
18,GUUCCGUUGGCGUAAUGGUAACGGGUCUCCCUCCUGAGGAGAAGACUGCGGGUUCGAGUCACGUACGGAACG [C24G A36G C61A],≤ 0.5
19,GUUCCGUUGGCGUAAUGGUAACGCGUCUCCCUCCUAAGGAGGGGAGUGCGGGUUCCAGUCCCGUACGGAACG [A42G A43G C46G G56C],0.57
